From PubChem
Rows were chosen to be rich in hits. Some 6.7% of all compounds tested hit in one or more screens of this group.
GRIN3A LBD mod = modulators (binders) of human NR3A ligand-binding domain; 340,000 compounds, 2.5% hits; AID 1259313; NR3A LBD differential scanning fluorimetry, Tm shift; 0% = protein alone, 100% = glycine-bound protein; Tm shift relative to glycine control, % at 25 µM;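 active means melting temperature shift of at least 10% of the positive control shift, at one fixed dose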
Beta apoptosis = blocks beta cell apoptosis | AID 435005 | 300,000 compounds, 0.8% hits | protection from apoptosis, % (concentration not given with the values) | INS-1E cytokine-induced death, ATP luminescence, 48 h; percent of positive-control rescue, neutral wells zero;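 active means Every replicate reaches about 75%, or at least half do and their mean reaches it too, limit read from the data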;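 further: 0% = cytokine-treated negative control wells and 100% = positive control rescue; higher means more ATP so stronger rescue from cytokine killing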
T cruzi repl = blocks replication of Trypanosoma cruzi; T. cruzi beta-gal in NIH3T3, luminescence, 90 h; inhibition, % (no concentration beside the values); 300,000 compounds, 1.4% hits;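 active means mean inhibition across valid replicates above about 55%, limit read from the data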;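 further: signal also drops with host cell toxicity which is not excluded here; 0% = plate median of DMSO wells and 100% = zero luminescence signal; higher percent means less beta-gal luminescence so fewer parasites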
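System: mouse NIH/3T3 fibroblasts infected with β-gal-expressing T. cruzi Tulahuen C4 / Input: NIH/3T3 cells, 5,000 per well / Buffer or medium: Low-serum DMEM with 2% FBS / Probe or stimulus: 5000 reporter trypomastigotes per well / Schedule: ≥90 h infection period, 3 h prior cell attachment / Measured by: GalScreen luminescence, 60 min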
PREPL inhibitor = inhibitors of human prolyl oligopeptidase-like enzyme PREPL | Q4J6C6 | recombinant PREPL, fluorescence polarization activity-based probe | inhibition, % at 5.96 µM | 320,000 compounds, 0.68% hits | AID 2751; in the data active means inhibition above about 43%;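 further: 0% = enzyme with DMSO and 100% = wells lacking enzyme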
Target sequence (Q4J6C6 whole entry, looked up): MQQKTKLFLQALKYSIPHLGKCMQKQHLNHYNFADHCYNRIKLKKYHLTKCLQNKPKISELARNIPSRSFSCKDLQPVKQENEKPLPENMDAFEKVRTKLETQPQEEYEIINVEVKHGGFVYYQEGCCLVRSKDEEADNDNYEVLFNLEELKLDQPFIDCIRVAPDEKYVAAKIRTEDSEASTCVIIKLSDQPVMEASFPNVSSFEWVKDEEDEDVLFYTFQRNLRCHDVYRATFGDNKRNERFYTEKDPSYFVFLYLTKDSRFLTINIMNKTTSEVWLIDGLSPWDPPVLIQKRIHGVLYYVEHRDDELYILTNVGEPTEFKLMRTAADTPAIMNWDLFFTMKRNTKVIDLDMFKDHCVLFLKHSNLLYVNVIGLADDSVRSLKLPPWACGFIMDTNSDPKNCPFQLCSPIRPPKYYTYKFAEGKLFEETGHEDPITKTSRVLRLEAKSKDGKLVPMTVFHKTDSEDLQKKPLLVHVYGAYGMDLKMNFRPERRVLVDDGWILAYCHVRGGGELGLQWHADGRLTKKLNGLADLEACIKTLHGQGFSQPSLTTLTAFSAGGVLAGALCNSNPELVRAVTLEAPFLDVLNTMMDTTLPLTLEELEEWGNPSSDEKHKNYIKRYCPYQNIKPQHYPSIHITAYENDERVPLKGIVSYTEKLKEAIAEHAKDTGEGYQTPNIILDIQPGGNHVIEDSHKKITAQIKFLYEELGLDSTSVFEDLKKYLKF
CSC inhib = cancer stem cell inhibition. cancer stem cell-like cells viability, luminescence. inhibition, % at 7.5 µM. 300,000 compounds, 1.1% hits. AID 2717; in the data active means inhibition above about 75%; tested in HMLE shEcad cells
CHOP inh = inhibitors of CHOP induction in ER stress response; CHO-K1 CHOP-promoter luciferase, tunicamycin-induced, 15-18 h; inhibition, % at 10 µM; 220,000 compounds, 3.8% hits; AID 2732;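 active means compounds that reduced the stress-induced luciferase reporter signal by more than about 70% of percent inhibition, limit read from the data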;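 further: 0% = tunicamycin plus vehicle and 100% = wells without tunicamycin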
CHOP confirm = confirmation of CHOP induction inhibitors; shares compounds with CHOP inh; CHO-CHOP promoter luciferase reporter, tunicamycin-induced, luminescence; inhibition, % at 10 µM; 2,100 compounds, 45% hits; AID 504437;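 active means mean of three repeat readings of reporter signal inhibition above a set limit, cut at about 70% in these data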;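 further: 0% = tunicamycin plus vehicle and 100% = wells lacking tunicamycin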
Starred values were filed as active, the others as inactive; ? = inconclusive; . = no result shown.

SMILES | GRIN3A LBD mod | Beta apoptosis | T cruzi repl | PREPL inhibitor | CSC inhib | CHOP inh | CHOP confirm
CCc1nc(Nc2ccc(F)cc2)c2oc3ccccc3c2n1 | 7 | 9 | 14 | -10 | 25 | . | .
CCn1c(=O)c(C(=O)CN2CCCc3ccccc32)c(N)n(Cc2ccccc2)c1=O | -3 | -2 | 54 | 23 | . | 97* | 13
CC(NC(=O)COC(=O)c1ccc[nH]c1=O)c1ccccc1 (centres undefined) | 0 | -8 | . | 20 | 5 | . | .
CC(Sc1n[nH]c(-c2cccs2)n1)C(=O)N1CCCC1 (centres undefined) | -1 | -8 | . | 23 | 3 | . | .
Cc1cc(C)c(C(=O)COC(=O)c2cc([N+](=O)[O-])ccc2N2CCOCC2)cc1C | 2 | 1 | 38 | 0 | 2 | . | .
O=S(=O)(/N=S1/CC=CCN1S(=O)(=O)c1ccccc1)c1ccccc1 (centres undefined) | 1 | 3 | -3 | 2 | 7 | 104* | 6
CC(C)n1ncc2c(C(=O)N3CCN(Cc4ccc(Br)s4)CC3)cc(C3CC3)nc21 | 0 | 21 | . | 3 | 14 | . | .
CCN=C1NN=C(c2cc(C)n(Cc3ccco3)c2C)CS1 | -4 | -5 | 1 | 19 | -9 | 97* | 98*
O=[N+]([O-])c1ccc(O)c(/C=N/Nc2ccccn2)c1 | -6 | 105* | 51 | 5 | 118* | 105* | 11
O=C(c1nnsc1S(=O)(=O)c1ccc(Cl)cc1)N1CCOCC1 | 0 | . | 18 | . | . | 102* | 95*
Cn1cnc([N+](=O)[O-])c1S(=O)(=O)c1cccc(Cl)c1 | 0 | -20 | 26 | 3 | 33 | 109* | 110*
COc1cccc(/C=N/NC(=O)C(=O)Nc2ccccc2OC(F)(F)C(F)F)c1 | -1 | 1 | 0 | -8 | 2 | 32 | .
Cc1cccn2cc(-c3ccc(Cl)cc3)nc12 | -364 | 3 | 5 | -14 | -3 | 11 | .
Cc1ccc(/C=N/NC(=O)C[n+]2ccccc2)s1 | -1 | 0 | -8 | 6 | -6 | -3 | .
COc1ccc(C(=O)Nc2ccc(Cl)cc2C(=O)N2CCCC(C)C2)cc1OC (centres undefined) | -7 | -12 | 10 | 4 | 4 | 19 | .
O=C(/C=C/c1ccccc1)Nc1cccc(C(=O)O)c1 | 1 | 2 | -7 | 11 | -5 | 97* | 116*
O=S(=O)(Nc1c(F)cccc1F)c1ccc(Cl)nc1 | 2 | -1 | 1 | 21 | -6 | . | .
COc1ccc(CNC(=S)Nc2ccccc2)cc1Cl | -4 | -4 | 4 | 1 | 5 | . | .
C/C(=N\NC(=O)Cc1ccccc1)c1ccc(Br)s1 | 2 | -8 | -14 | -4 | -8 | . | .
CCOc1ccc(CCNC(=O)CSc2cc(=O)n(CC)c3ccccc23)cc1OCC | -2 | 2 | -2 | 6 | -9 | 29 | .
CCN(C(=O)c1cc2c(=O)[nH]c3ccc(C)cc3c2s1)c1ccccc1F | 0 | -4 | 40 | 4 | -11 | -36 | .
O=C(Nc1cccc(Cl)c1)Nc1ccnc(-c2cccnc2)n1 | 10 | -6 | 31 | -11 | -10 | 105* | 105*
Cc1nc2c(=O)n(C)c(=O)n(C)c2nc1Cl | 1 | -9 | -3 | 0 | 44 | 109* | 118*
Fc1cccc(F)c1[B-](F)(F)F | -1 | . | . | . | . | . | .
O=C(Cn1cnc2nc3n(c2c1=O)CCC3)NCc1ccccc1 | 0 | -6 | -9 | -2 | -13 | 6 | .
SMILES | GRIN3A LBD mod | Beta apoptosis | T cruzi repl | PREPL inhibitor | CSC inhib | CHOP inh | CHOP confirm
Cn1nc(-c2ccccc2)cc1NC(=O)Nc1ccc(C(C)(C)C)cc1 | 17* | 5 | 22 | 1 | 62 | 105* | 81*
CC(C)CCn1c(=O)c(C(=O)N/N=C/c2cccc(F)c2)c(O)c2ccccc21 | 0 | 1 | 9 | 4 | 11 | 106* | 90*
C=CCn1c(=NC(=O)c2ccccc2[N+](=O)[O-])sc2cc(S(C)(=O)=O)ccc21 | 2 | 10 | 25 | 1 | -7 | 14 | .
COc1ccccc1NCC(O)Cn1c2ccccc2c2ccccc21 (centres undefined) | 11* | -1 | 38 | 11 | 52 | 100* | 41
O=C(O)CN1C(=O)C(=O)N(Cc2ccc(C(F)(F)F)cc2)C1=O | 0 | 0 | -7 | 6 | -21 | . | .
O=C(Nc1cccc(-c2cn3ccccc3n2)c1)c1cnccn1 | 1 | 2 | -9 | -3 | 1 | -27 | .
CCOc1ccccc1NC(=S)N1CCN(c2cccc(OC)c2)CC1 | 0 | 0 | 0 | 6 | 6 | . | .
COc1cc(C)c(CNc2cccc(C)c2)cc1C | 2 | -8 | -2 | 5 | -6 | 63 | .
CC1(C)CC2CC(C)(CN2C(=O)COC(=O)c2ccccc2C(F)(F)F)C1 (centres undefined) | 2 | 4 | . | 5 | 55 | . | .
O=C(Nc1nc2ccccc2n1Cc1ccc(Cl)cc1)c1ccco1 | -17 | 29 | 76* | -1 | 20 | 103* | -53
O=C(COC(=O)/C=C/C(=O)OCC(=O)NC12CC3CC(CC(C3)C1)C2)NC12CC3CC(CC(C3)C1)C2 | -2 | -19 | -10 | -4 | 15 | 105* | -12
CCCCCc1cc(=O)oc2c(C(CCN3CCCCC3)c3cc(OC)c(OC)c(OC)c3)c(OC)cc(OC)c12 (centres undefined) | -4 | 30 | 33 | -12 | 79* | 105* | 53
Cc1ccc(NC(=O)CCl)cc1S(=O)(=O)N1CCCCCC1 | 1 | 12 | 26 | -9 | 71 | 108* | 134*
CCOC(=O)C=Nc1c(N)n(C)c(=O)n(C)c1=O | 10 | 4 | -3 | -5 | -2 | 12 | .
Cc1nn(-c2ccccc2)c(Cl)c1CN(C(=O)CCl)c1ccc(Cl)cc1 | -5 | 45 | 15 | -1 | 51 | 109* | 140*
O=C(CSc1nc(C2CC2)nc2c1cnn2-c1ccccc1)Nc1c[nH]c(=O)[nH]c1=O | -1 | . | -8 | -45 | -22 | 96* | 48
CCCc1ccc(Oc2cn[nH]c2-c2ccc(O)cc2O)cc1 | 28* | 2 | 0 | 27 | ? | 108* | 120*
CN1CCc2c(sc3c2C(=O)NC(c2ccco2)N3)C1 (centres undefined) | -2 | 2 | -18 | 0 | 7 | 32 | .
O=c1c2ccccc2[nH]c(=S)n1CCCN1CCN(c2ccccc2F)CC1 | -4 | 5 | 26 | 2 | 25 | . | .
O=C(Cn1c2c(sc1=O)C1c3ccccc3OCC1CS2)Nc1ccc(Cl)c(Cl)c1 (centres undefined) | 24* | 0 | 17 | 5 | 15 | 99* | 35
COc1ccc(/C=N/N=C2\CC3CCC2(C)C3(C)C)cc1O (centres undefined) | 4 | 1 | 4 | 1 | -4 | 24 | .
COC1C(O)C(O)C(O)C(O)C1O (centres undefined) | -2 | . | . | . | . | . | .
